High-throughput results deposited in PubChem BioAssay by several laboratories.
Compounds with a hit are over-represented: about 2.7% of the library has one in this group of screens.
Mdm2 ligase inh – inhibitors of human Mdm2 E3 ubiquitin ligase; Q00987; cell-based MDM2 ubiquitination luciferase reporter, 2 h; 0 = plate control, 100 = twice control, blank-subtracted; signal enhancement, % at 5 µM; 0.11% of 210,000 active;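 active = signal enhancement of 30% or more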;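 also: luminescence tracks abundance of the self-degrading MDM2-luciferase fusion protein; higher signal means inhibition of MDM2 E3 ligase activity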
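Test system: mammalian cells stably expressing self-ubiquitinating, self-degrading MDM2 E3–luciferase fusion; Amount: 2000 cells in each well; Medium: DMEM; Schedule: 4 h settle plus 2 h compound, 37 °C; Technique: SteadyLite luciferase luminescence after 15 min room-temperature reagent incubation; Benchmarks: plate control and blank wells.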
Hck Nef HTS – human Hck-Nef kinase inhibition; AID 463187; Recombinant Hck-YEEI plus Nef, Z-Lyte FRET kinase assay; 0.68% of 220,000 active; inhibition, % at 20 µM;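 active = Hck-Nef kinase inhibition above about 50%, limit read from the data; inactive = inhibition below that limit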;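 also: 0% = DMSO with Hck plus Nef and 100% = Hck alone without Nef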
Tb hexokinase – T. brucei hexokinase 1 inhibition. recombinant TbHK1, G6PDH-coupled NADH A340. inhibition, % at 10 µM. 0.11% of 220,000 active. AID 1430;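 active = inhibition of 50% or more in the single-dose primary screen; inactive = inhibition below 50%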
Wee1 stabilizer – human Wee1 degradation inhibition, primary screen. P30291. HeLa Luc-Wee1K328M stability, luciferase luminescence; 100% = proteasome inhibitor MG132 effect. reporter increase, % at 5 µM. 1.2% of 220,000 active;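 active = activation above the mean of all tested compounds plus 3 SD, set per screening run, cut at about 8.8% in these data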;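 also: cells exposed to compound for 20 h before luminescence read; 0% = DMSO alone and 100% = MG132 at 30 µM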
14-3-3 Bad inh – disrupts binding of bovine 14-3-3 zeta to phospho-Bad peptide. P63103. TR-FRET 14-3-3zeta/Dy647-pBad peptide displacement, 1 h. inhibition, % at 21.7 µM. 0.71% of 220,000 active;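 active = inhibition above about 70%, limit read from the data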;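 also: 0% = full 14-3-3 plus peptide FRET controls and 100% = background without 14-3-3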
Target sequence (P63103 whole entry, looked up): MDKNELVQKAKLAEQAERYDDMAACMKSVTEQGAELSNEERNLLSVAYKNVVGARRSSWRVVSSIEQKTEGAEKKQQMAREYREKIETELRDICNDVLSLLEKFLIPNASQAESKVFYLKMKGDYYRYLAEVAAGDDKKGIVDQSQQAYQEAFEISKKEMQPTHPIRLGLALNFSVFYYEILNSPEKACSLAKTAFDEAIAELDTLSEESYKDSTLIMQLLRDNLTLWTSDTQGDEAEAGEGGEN
* hit, by the source's call; . = no result given; [ ] = dose if it differs, or a comment.

SMILES	Mdm2 ligase inh	Hck Nef HTS	Tb hexokinase	Wee1 stabilizer	14-3-3 Bad inh
Clc1ccc(-c2ccc(CNCC3CCCO3)o2)cc1 (stereo not given)	-15	15	6	7	2
O=C(/C=C/c1cccc([N+](=O)[O-])c1)n1cnc2ccccc21	49*	17	-5	1	-13
CN(CCC(=O)Nc1ccc2c(c1)OCO2)Cc1ccccc1	-3	1	-2	10*	19
Cc1nnc(SCCN2CCOCC2)c2nn(-c3ccccc3F)c(C)c12	79*	6	10	4	7
Cc1ccc(S(=O)(=O)NN2C(=O)c3ccccc3NC2c2ccccn2)cc1 (stereo not given)	11	16	2	-2	-6
COc1ccc(Nc2oc(-c3ccc(F)cc3)nc2C#N)cc1	-5	5	-38	9.3*	-9
COC(=O)c1ccc(CSc2nc(-c3ccc(OC)cc3)nc3c2c(=O)n(C)c(=O)n3C)o1	.	4	-14	3	.
Cc1ccc(S(=O)(=O)N2CCN(C(=O)CC(C)C)CC2)cc1	32*	12	3	1	7
COCCn1nnnc1C(c1ccc2ncccc2c1)N1CCc2ccccc21 (stereo not given)	-19	5	45	6	2
Cc1ccn2cc(C(=O)Nc3ccc4c(c3)OCCO4)nc2c1	-38	-2	-3	0	-3
CCCn1nc(C(=O)Nc2cc(C(=O)OC)ccc2C)c2ccccc2c1=O	-7	2	-2	-2	2
CCCN1Cc2cccc(C(=O)NCc3ccc(C)cc3)c2C1=O	-5	-14	-5	9.3*	-4
CCCC(C)NCC(=O)Nc1ccccc1-c1ccccc1 (stereo not given)	.	3	4	6	72*
O=C(OCc1nnc(-c2ccccc2)o1)C12CC3CC(CC(Br)(C3)C1)C2	3	6	8	9.6*	16
Nc1ccc(C(=O)O)c(O)c1	-9	20	-1	-1	-12
CCOC(=O)c1sc(S(C)=O)c2c1CCc1conc1-2 (stereo not given)	-4	4	-28	0	-15
CC(C)(C)C1=CC(=O)C(=O)C(C(C)(C)C)=C1	26	56*	1	-1	25
O=C(OCc1nnc(-c2ccccc2)o1)c1ccccc1	-8	-17	-1	-3	1
O=C(C(=O)N1CCN(c2ccccc2)CC1)c1c[nH]c2ccccc12	-20	-9	-14	11*	-6
CCC(CC)NC(=O)Cc1ccccc1OC	-17	-1	-5	1	3
C=CCc1ccccc1OCC(O)CN(C(C)C)C(C)C (stereo not given)	-5	2	0	2	71*
CCOC(=O)c1ccc(NC(=O)Nc2ccc(F)cc2)cc1	-9	0	-8	10*	3
Cc1nnc(Cl)c2nn(-c3ccccc3F)c(C)c12	1	11	3	-1	34
COc1ccc(N/N=C(/C(N)=O)C2=NC(C)(C)Cc3ccccc32)cc1	-5	54*	-12	-2	-19
CCC(C)n1c(=N)c(C#N)cc2c(=O)n3ccccc3nc21 (stereo not given)	.	29	-10	0	1
SMILES	Mdm2 ligase inh	Hck Nef HTS	Tb hexokinase	Wee1 stabilizer	14-3-3 Bad inh
COc1cccc(OC)c1C(=O)N1CCN(Cc2ccncc2)CC1	-13	0	1	-1	46
Cc1ccc(C(=O)CSC2=C(C#N)C(c3ccco3)C3=C(CCCC3=O)N2)cc1 (stereo not given)	-11	-1	-7	-1	-2
COc1ccc(-c2cc(C(F)(F)F)nc(S(=O)(=O)CCCC(=O)Nc3cccnc3Cl)n2)cc1OC	34*	28	-15	1	-5
COC(=O)C/C=C/[C@@H](C)[C@@H](/C=N/OC[C@@H](C)[C@H](OCc1ccccc1)C(C)C)NS(=O)(=O)c1ccc(C)cc1	.	-4	5	-2	1
Cc1ccc(S(=O)(=O)Cn2nnnc2CN2CCOCC2)cc1	-5	-1	-1	11*	12
O=C(COc1ccc(Br)cc1Br)NC(=S)Nc1cccc(CO)c1	-5	5	0	11*	10
Cc1ccc(Cl)cc1NC(=O)N(C)CCO	-12	5	-11	-2	-4
O=C(CSc1ncnc2ccccc12)NCC(=O)c1ccccc1	-7	25	-1	10*	-12
Cc1cc(C)nc(NC(=O)/C=C/c2ccc3c(c2)OCO3)c1	-17	3	-3	8.9*	7
NS(=O)(=O)c1ccc(CCNC(=O)c2ccc3c(c2)OCCO3)cc1	-13	-2	3	0	-15
Fc1ccc(/C=C\c2nccc3c2[nH]c2ccccc23)cc1	-10	27	-1	0	5
N#Cc1c(/N=C/c2ccco2)oc(-c2ccccc2)c1-c1ccccc1	-11	0	0	-3	93*[fluorescence artefact?]
c1ccc(N2CCN(c3nnnn3-c3ccccc3)CC2)cc1	-8	-2	-1	9.4*	1
CCN(CC)/C(=N/S(=O)(=O)c1ccc(C)cc1)c1ccccc1	5	-1	5	10.0*	4
COc1nccc(-c2ccc(F)cc2)c1C#N	-3	23	3	3	-13
CCN1C(=O)C(CC(=O)Nc2c(C)cccc2C)Nc2cc(S(=O)(=O)N(C)C)ccc21 (stereo not given)	-23	14	-3	-4	-19
COc1cccc(OC)c1C(=O)N1CCN(Cc2ccccc2C(F)(F)F)CC1	-4	-1	-3	-1	84*
O=C(/C=C/Nc1ccc(Oc2ccccc2Cl)cc1)c1ccco1	-18	16	-3	6	-11
Cc1nc(-c2ccc(NC(=O)CC(C)C)cc2)cs1	-24	-1	2	4	15
CCC1=NN(C(=O)Cc2ccc([N+](=O)[O-])cc2)C(O)(C(F)(F)F)C1 (stereo not given)	-7	-16	-5	3	-3
Cc1ccc(C2=NNC(c3cccc(F)c3)S2)cc1 (stereo not given)	-82	-5	-4	15*	-18
COc1cc(NC(=O)c2ccccc2-c2ccccc2)cc(OC)c1	7	4	2	1	-1
O=[N+]([O-])c1cccc(/C=N/Nc2ccccn2)c1	-25	19	-47	1	1
CC(=O)Nc1ccc(NC(=O)COc2ccc(Br)cc2C)cc1	3	-8	-6	-1	-6
CCOC(=O)CNC(=O)C1CCCc2c1[nH]c1ccc(Cl)cc21 (stereo not given)	5	16	-7	10*	-9
CCOc1ccc(N2CC(C(=O)Nc3cccc(S(=O)(=O)NC4=NCCC4)c3)CC2=O)cc1 (stereo not given)	.	14	4	1	-5
CN(CCCNC(=O)C1CCN(S(=O)(=O)c2cccc3nsnc23)CC1)Cc1ccccc1	-12	4	58*	2	2
Cn1ccnc1SCC(=O)Nc1ccc2c(c1)OC(F)(F)O2	0	17	-2	1	-8
